Source: ChEMBL document CHEMBL1127450, “Synthesis and antiviral activity evaluation of some aminoadamantane derivatives” (1994)
Values after ≈ are worked out from the molar mass of the structure shown.

Columns and labels:
Type in all cases: functional
CCRF-CEM [1] = test: Tested for minimum inhibitory concentration required to reduce virus-induced cell viability by 50% on CEM cell line; conditions: Homo sapiens
CCRF-CEM [2] = test: Tested for minimum inhibitory concentration required to reduce virus-induced cytopathicity by 50% on CEM cell line infected with HIV-2 virus; conditions: Homo sapiens
CCRF-CEM [3] = test: Tested for minimum inhibitory concentration required to reduce virus-induced cytopathicity by 50% was evaluated on CEM cell line infected with HIV-1 virus; conditions: Homo sapiens
HEF [4] = test: Tested for minimum inhibitory concentration required to cause a microscopically detectable alteration of normal cell morphology by 50% on HEF cell line; conditions: Homo sapiens
Method in brief: (§1)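 Human embryonic skin-muscle fibroblasts (HEF) were used. The value is the minimum concentration that causes a microscopically detectable alteration of normal cell morphology. Values are averages of at least two separate experiments.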

HEF [5] = test: Tested for minimum inhibitory concentration required to reduce […] by 50% on HEF cell line; conditions: Homo sapiens
Method in brief: (§2)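 Human embryonic lung fibroblasts (HEF) were used for cell proliferation. The value is the concentration that reduces cell proliferation by 50%. Values are averages of at least two separate experiments.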

HEF [6] = test: Tested for minimum inhibitory concentration required to reduce virus-induced cytopathicity by 50% on HEF cell line infected with HSV-1 virus; conditions: Homo sapiens
Method in brief: (§3)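 Human embryonic skin-muscle fibroblasts (HEF) were infected with the stated virus. The value is the concentration that reduces virus-induced cytopathicity by 50%. Values are averages of at least two separate experiments.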

HEF [7] = test: Tested for minimum inhibitory concentration required to reduce virus-induced cytopathicity by 50% on HEF cell line infected with vesicular stomatitis virus; conditions: Homo sapiens; method in brief: as §3
HEF [8] = test: Tested for minimum inhibitory concentration required to reduce virus-induced cytopathicity by 50% on HEF cell line infected with HSV-2 virus; conditions: Homo sapiens; method in brief: as §3
HEF [9] = test: Tested for minimum inhibitory concentration required to reduce virus-induced cytopathicity by 50% on HEF cell line infected with thymidine kinase-deficient herpes simplex virus type 1 (TK-HSV-1); conditions: Homo sapiens; method in brief: as §3
HEF [10] = test: Tested for minimum inhibitory concentration required to reduce virus-induced cytopathicity by 50% on HEF cell line infected with vaccinia virus; conditions: Homo sapiens; method in brief: as §3
HeLa [11] = test: Tested for minimum inhibitory concentration required to cause a microscopically detectable alteration of normal cell morphology by 50% on HeLa cell line; conditions: Homo sapiens
Method in brief: (§4)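 HeLa (human epithelial), MDCK (Madin-Darby canine kidney) or Vero (African green monkey kidney) cells were scored by microscopy. The value is the minimum concentration that causes a detectable alteration of normal cell morphology. Values are averages of at least two separate experiments.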

HeLa [12] = test: Tested for minimum inhibitory concentration required to reduce virus-induced cytopathicity by 50% on HeLa cell line infected with RSV virus; conditions: Homo sapiens
Method in brief: (§5)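 HeLa (human epithelial), MDCK (Madin-Darby canine kidney) or Vero (African green monkey kidney) cells were infected with the stated virus. The value is the concentration that reduces virus-induced cytopathicity by 50%. Values are averages of at least two separate experiments.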

HeLa [13] = test: Tested for minimum inhibitory concentration required to reduce virus-induced cytopathicity by 50% on HeLa cell line infected with polio 1 virus; conditions: Homo sapiens; method in brief: as §5
MDCK [14] = test: Tested for minimum inhibitory concentration required to reduce virus-induced cytopathicity by 50% on MDCK cell line infected with influenza A virus; conditions: Canis lupus familiaris; method in brief: as §5
MDCK [15] = test: Tested for minimum inhibitory concentration required to reduce virus-induced cytopathicity by 50% on MDCK cell line infected with influenza B virus; conditions: Canis lupus familiaris; method in brief: as §5
MDCK [16] = test: Tested for minimum inhibitory concentration required to cause a microscopically detectable alteration of normal cell morphology by 50% on MDCK cell line; conditions: Canis lupus familiaris; method in brief: as §4
Vero [17] = test: Tested for minimum inhibitory concentration required to cause a microscopically detectable alteration of normal cell morphology by 50% on vero cell line; conditions: Chlorocebus sabaeus; method in brief: as §4
Vero [18] = test: Tested for minimum inhibitory concentration required to reduce virus-induced cytopathicity by 50% on vero cell line infected with Reo 1 virus; conditions: Chlorocebus sabaeus; method in brief: as §5
Vero [19] = test: Tested for minimum inhibitory concentration required to reduce virus-induced cytopathicity by 50% on vero cell line infected with coxsackie B4 virus; conditions: Chlorocebus sabaeus; method in brief: as §5
Vero [20] = test: Tested for minimum inhibitory concentration required to reduce virus-induced cytopathicity by 50% on vero cell line infected with parainfluenza 3 virus; conditions: Chlorocebus sabaeus; method in brief: as §5
Vero [21] = test: Tested for minimum inhibitory concentration required to reduce virus-induced cytopathicity by 50% on vero cell line infected with semliki forest; conditions: Chlorocebus sabaeus; method in brief: as §5
Vero [22] = test: Tested for minimum inhibitory concentration required to reduce virus-induced cytopathicity by 50% on vero cell line infected with sindbis virus; conditions: Chlorocebus sabaeus; method in brief: as §5
CCRF-CEM [23] = test: tested for minimum inhibitory concentration required to reduce virus-induced cell viability by 50% on CEM cell line; conditions: Homo sapiens
CCRF-CEM [24] = test: tested for minimum inhibitory concentration required to reduce virus-induced cytopathicity by 50% on CEM cell line infected with HIV-2 virus; conditions: Homo sapiens
CCRF-CEM [25] = test: tested for minimum inhibitory concentration required to reduce virus-induced cytopathicity by 50% was evaluated on CEM cell line infected with HIV-1 virus; conditions: Homo sapiens
HEF [26] = test: tested for minimum inhibitory concentration required to cause a microscopically detectable alteration of normal cell morphology by 50% on HEF cell line; conditions: Homo sapiens; method in brief: as §1
HEF [27] = test: tested for minimum inhibitory concentration required to reduce […] by 50% on HEF cell line; conditions: Homo sapiens; method in brief: as §2
HEF [28] = test: tested for minimum inhibitory concentration required to reduce virus-induced cytopathicity by 50% on HEF cell line infected with HSV-2 virus; conditions: Homo sapiens; method in brief: as §3
HEF [29] = test: tested for minimum inhibitory concentration required to reduce virus-induced cytopathicity by 50% on HEF cell line infected with vaccinia virus; conditions: Homo sapiens; method in brief: as §3
HEF [30] = test: tested for minimum inhibitory concentration required to reduce virus-induced cytopathicity by 50% on HEF cell line infected with vesicular stomatitis virus; conditions: Homo sapiens; method in brief: as §3
HeLa [31] = test: tested for minimum inhibitory concentration required to cause a microscopically detectable alteration of normal cell morphology by 50% on HeLa cell line; conditions: Homo sapiens; method in brief: as §4
HeLa [32] = test: tested for minimum inhibitory concentration required to reduce virus-induced cytopathicity by 50% on HeLa cell line infected with polio 1 virus; conditions: Homo sapiens; method in brief: as §5
MDCK [33] = test: tested for minimum inhibitory concentration required to cause a microscopically detectable alteration of normal cell morphology by 50% on MDCK cell line; conditions: Canis lupus familiaris; method in brief: as §4
Vero [34] = test: tested for minimum inhibitory concentration required to cause a microscopically detectable alteration of normal cell morphology by 50% on vero cell line; conditions: Chlorocebus sabaeus; method in brief: as §4
Vero [35] = test: tested for minimum inhibitory concentration required to reduce virus-induced cytopathicity by 50% on vero cell line infected with Reo 1 virus; conditions: Chlorocebus sabaeus; method in brief: as §5
Vero [36] = test: tested for minimum inhibitory concentration required to reduce virus-induced cytopathicity by 50% on vero cell line infected with coxsackie B4 virus; conditions: Chlorocebus sabaeus; method in brief: as §5
Vero [37] = test: tested for minimum inhibitory concentration required to reduce virus-induced cytopathicity by 50% on vero cell line infected with semliki forest virus; conditions: Chlorocebus sabaeus; method in brief: as §5
Vero [38] = test: tested for minimum inhibitory concentration required to reduce virus-induced cytopathicity by 50% on vero cell line infected with sindbis virus; conditions: Chlorocebus sabaeus; method in brief: as §5
CCRF-CEM [39] = test: Tested for minimum inhibitory concentration required to reduce virus-induced cell viability by 50% on CEM cell line.; conditions: Homo sapiens
Vero [40] = test: Tested for minimum inhibitory concentration required to reduce virus-induced cytopathicity by 50% on vero cell line infected with semliki forest virus; conditions: Chlorocebus sabaeus; method in brief: as §5
Vero [41] = test: Tested for minimum inhibitory concentration required to cause a microscopically detectable alteration of normal cell morphology by 50% on Vero cell line; conditions: Chlorocebus sabaeus; method in brief: as §4

Row | SMILES | MIC50 (CCRF-CEM [1]) | MIC50 (CCRF-CEM [2]) | MIC50 (CCRF-CEM [3]) | MIC50 (HEF [4]) | MIC50 (HEF [5]) | MIC50 (HEF [6]) | MIC50 (HEF [7]) | MIC50 (HEF [8]) | MIC50 (HEF [9]) | MIC50 (HEF [10]) | MIC50 (HeLa [11]) | MIC50 (HeLa [12]) | MIC50 (HeLa [13]) | MIC50 (MDCK [14]) | MIC50 (MDCK [15]) | MIC50 (MDCK [16]) | MIC50 (Vero [18]) | MIC50 (Vero [19]) | MIC50 (Vero [20]) | MIC50 (Vero [22]) | other results
1 | NCC1CC12C1CC3CC(C1)CC2C3 (stereo not drawn) | 14 µg/mL (≈ 73.2 µM) | > 8 µg/mL | > 8 µg/mL | 40 µg/mL (≈ 209 µM) | 28 µg/mL (≈ 146 µM) | > 20 µg/mL | > 20 µg/mL | > 20 µg/mL | > 20 µg/mL | > 20 µg/mL | 20 µg/mL (≈ 105 µM) | ≥ 15 µg/mL | > 10 µg/mL | 0.8 µg/mL (≈ 4.18 µM) | > 20 µg/mL | 20 µg/mL (≈ 105 µM) | > 20 µg/mL | > 20 µg/mL | > 20 µg/mL | > 20 µg/mL | MIC50 (Vero [17]): 40 µg/mL (≈ 209 µM); MIC50 (Vero [21]): > 20 µg/mL
2 | C1CN(CC2CC2)C2(C1)C1CC3CC(C1)CC2C3 (stereo not drawn) |  |  |  |  |  | 300 µg/mL (≈ 1220 µM) |  |  | ≥ 400 µg/mL |  |  | ≥ 150 µg/mL |  | ≥ 40 µg/mL | > 100 µg/mL |  |  |  | > 400 µg/mL |  | MIC50 (CCRF-CEM [23]): > 200 µg/mL; MIC50 (CCRF-CEM [24]): > 200 µg/mL; MIC50 (CCRF-CEM [25]): > 200 µg/mL; MIC50 (HEF [26]): > 400 µg/mL; MIC50 (HEF [27]): > 200 µg/mL; MIC50 (HEF [28]): > 400 µg/mL; MIC50 (HEF [29]): 100 µg/mL (≈ 407 µM); MIC50 (HEF [30]): 150 µg/mL (≈ 611 µM); MIC50 (HeLa [31]): > 400 µg/mL; MIC50 (HeLa [32]): > 400 µg/mL; MIC50 (MDCK [33]): 100 µg/mL (≈ 407 µM); MIC50 (Vero [34]): > 400 µg/mL; MIC50 (Vero [35]): > 400 µg/mL; MIC50 (Vero [36]): > 400 µg/mL; MIC50 (Vero [37]): > 400 µg/mL; MIC50 (Vero [38]): > 400 µg/mL
3 | O=C(Nc1ccc(Cl)cc1)N1CCCC12C1CC3CC(C1)CC2C3 (stereo not drawn) |  | > 1.6 µg/mL | > 1.6 µg/mL | 40 µg/mL (≈ 116 µM) | 150 µg/mL (≈ 435 µM) | > 20 µg/mL | > 20 µg/mL | > 20 µg/mL | > 20 µg/mL | > 20 µg/mL | 100 µg/mL (≈ 290 µM) | > 20 µg/mL | > 70 µg/mL | 2.4 µg/mL (≈ 6.96 µM) | > 20 µg/mL | 20 µg/mL (≈ 58 µM) | > 70 µg/mL | > 70 µg/mL | > 70 µg/mL | > 70 µg/mL | MIC50 (CCRF-CEM [39]): 3.4 µg/mL (≈ 9.86 µM); MIC50 (Vero [17]): 100 µg/mL (≈ 290 µM); MIC50 (Vero [40]): > 70 µg/mL
4 | NC1CC12C1CC3CC(C1)CC2C3 (stereo not drawn) | 32 µg/mL (≈ 180 µM) | > 8 µg/mL | > 8 µg/mL | 40 µg/mL (≈ 226 µM) | 80 µg/mL (≈ 451 µM) | > 20 µg/mL | > 20 µg/mL | > 20 µg/mL | > 20 µg/mL | > 20 µg/mL | 40 µg/mL (≈ 226 µM) | 30 µg/mL (≈ 169 µM) | > 20 µg/mL | 30 µg/mL (≈ 169 µM) | > 100 µg/mL | 100 µg/mL (≈ 564 µM) | > 40 µg/mL | > 40 µg/mL | > 40 µg/mL | > 40 µg/mL | MIC50 (Vero [41]): 100 µg/mL (≈ 564 µM); MIC50 (Vero [40]): > 40 µg/mL
